Source: PubChem
SENP8 block-1 – human SENP8 protease inhibitors, primary screen, biochemical, fluorescence, Nedd8 protein substrate, uHTS; AID 602440, 2012; hit rate 0.64% among 360,000; recombinant SENP8; inhibition, % at 20 µM; Sentrin-specific protease 8 (Homo sapiens), Q96LD8; in the data active = inhibition mostly above about 40%, no sharp cut-off; inactive = mostly below about 27%
Target sequence (Q96LD8 whole entry, looked up): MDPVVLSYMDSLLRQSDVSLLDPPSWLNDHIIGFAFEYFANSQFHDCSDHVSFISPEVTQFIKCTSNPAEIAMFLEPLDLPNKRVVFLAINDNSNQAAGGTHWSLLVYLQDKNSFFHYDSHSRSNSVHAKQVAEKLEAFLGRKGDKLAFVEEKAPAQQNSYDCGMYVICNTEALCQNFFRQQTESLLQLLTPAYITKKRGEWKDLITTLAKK
SENP7 inh – SENP7 protease inhibitors, primary screen, biochemical, luminescence, uHTS; Sentrin-specific protease 7 (Homo sapiens), Q9BQF6; recombinant SENP7, Z-RLRGG-aminoluciferin luminescence, 40 min; inhibition, % at 5 µM; hit rate 1.5% among 330,000; AID 434973, 2010;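 active = inhibition above about 50% at the single test dose, limit read from the data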
Platelet DG rel – inhibitors of platelet dense granule secretion, primary screen, cell-based, MLPCN, human platelets | hit rate 0.22% among 300,000 | AID 1663, 2009 | human platelet-rich plasma, SFLLRN dense granule ATP release, luminescence | inhibition, %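 (compounds screened at 7.5 µM in platelet-rich plasma)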;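 active = mean replicate score, as percent of positive control, at or above 50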
SENP1 FRET inh – human SENP1 catalytic domain inhibitors, primary screen, biochemical, FRET, uHTS; Sentrin-specific protease 1 (Homo sapiens), Q9P0U3; recombinant SENP1 catalytic domain, CyPet-SUMO1-YPet FRET cleavage; inhibition, % at 10 µM; hit rate 0.21% among 360,000; AID 624204, 2012;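 active = inhibition at least 30% at 10 µM, raw YFP signal under a set limit, fluorescence ratio 0.5 to 1.5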
Target sequence (Q9P0U3 419-644 limits assumed): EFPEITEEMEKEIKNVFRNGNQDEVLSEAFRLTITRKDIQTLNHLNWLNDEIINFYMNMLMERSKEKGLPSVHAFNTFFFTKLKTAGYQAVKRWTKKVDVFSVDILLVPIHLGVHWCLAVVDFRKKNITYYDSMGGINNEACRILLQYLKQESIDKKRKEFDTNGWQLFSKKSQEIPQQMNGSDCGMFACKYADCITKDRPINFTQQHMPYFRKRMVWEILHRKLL
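material = recombinant human SENP1 catalytic domain, His6-tagged | quantity = 20 pM enzyme | reagent = 25 nM SUMO1 FRET substrate | compound dosing = 10 µM single point, 0.5% DMSO | timing = 50 min enzyme reaction, room temperature, light-protected | detection = FRET, CFP and YFP emission | control set = no-enzyme low, enzyme-DMSO high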
SENP6 block – SENP6 protease inhibitors, primary screen, biochemical, luminescence, uHTS; hit rate 1.8% among 330,000; inhibition, % at 10 µM; Recombinant SENP6 catalytic domain, aminoluciferin luminescence; Sentrin-specific protease 6 (Homo sapiens), Q9GZR1; AID 2599, 2010;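 active = inhibition above about 50% at the single tested dose, limit read from the data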
SENP8 block-2 – SENP8 protease inhibitors, primary screen, biochemical, luminescence; purified SENP8, Z-RLRGG-aminoluciferin cleavage; hit rate 1.2% among 330,000; inhibition, % at 10 µM; Sentrin-specific protease 8 (Homo sapiens), Q96LD8; in the data active = inhibition above about 50%
SENP8 conf – SENP8 protease inhibitors, retest, confirmation, biochemical, luminescence, single concentration | shares compounds with SENP7 inh | Recombinant SENP8, Z-RLRGG-aminoluciferin luminescence, 60 min | inhibition, % at 12.5 µM | hit rate 40% among 6,200 | AID 488912, 2010;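 active = mean inhibition across replicates above about 50%, limit read from the data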
SENP6 confirm – SENP6 protease inhibitors, confirmation, biochemical, luminescence, single concentration; shares compounds with SENP7 inh; recombinant SENP6, Z-RLRGG-aminoluciferin luminescence; inhibition, % at 12.5 µM; hit rate 58% among 6,200; AID 488915, 2010
SENP7 conf – SENP7 protease inhibitors, retest, confirmation, biochemical, luminescence, single concentration; shares compounds with SENP7 inh; recombinant SENP7, Z-RLRGG-aminoluciferin luminescence, 40 min; inhibition, % at 12.5 µM; hit rate 69% among 6,200; AID 488917, 2010
Casp3 SENP sel – caspase-3 protease inhibitors, confirmation, selectivity assay for SENP inhibitor project, biochemical, single concentration. shares compounds with SENP7 inh. purified caspase-3, Z-DEVD-aminoluciferin luminescence, 60 min. inhibition, % at 12.5 µM. hit rate 60% among 6,200. AID 488918, 2010;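 active = mean inhibition above about 50%, limit read from the data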
Target sequence (P42574 28-227 limits assumed): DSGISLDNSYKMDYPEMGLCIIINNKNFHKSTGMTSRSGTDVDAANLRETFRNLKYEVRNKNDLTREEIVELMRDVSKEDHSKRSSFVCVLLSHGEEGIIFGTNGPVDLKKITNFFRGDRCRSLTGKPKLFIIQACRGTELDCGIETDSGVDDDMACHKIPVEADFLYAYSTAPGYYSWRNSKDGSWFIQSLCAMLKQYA
SENP luc ctr – luminescence interference (SENP counter-screen) | shares compounds with SENP7 inh | hit rate 39% among 6,200 | Pre-incubated SENP8/Z-RLRGG-aminoluciferin, luciferase luminescence interference | inhibition, % at 12.5 µM;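 active = mean inhibition above about 50% when retested at one dose, limit read from the data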
A number is an active result. Compounds with a hit are over-represented: about 2.6% of the library has one in this group of screens.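 Rule for the calls, unless noted: active = mean inhibition above about 50% in the one-dose retest (limit read from the data); inactive = the rest.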

For O=C(/C=C\Nc1ccccn1)c1ccc(Cl)cc1 the results were SENP8 block-1 inactive, SENP7 inh inactive, SENP1 FRET inh inactive, SENP6 block 95, SENP8 block-2 95, SENP8 conf inactive, SENP6 confirm 77, SENP7 conf 88, Casp3 SENP sel 75 and SENP luc ctr inactive.
Screening CCOC(=O)C1=C(C)N[C@@]2(O)c3ccccc3C(=O)[C@@]12O returned SENP8 block-1 inactive, SENP7 inh inactive, Platelet DG rel inactive, SENP1 FRET inh inactive, SENP6 block inactive and SENP8 block-2 inactive.
COc1cccc(C=Nc2cccc3c(=O)[nH][nH]c(=O)c23)c1O was read as SENP8 block-1 inactive, SENP7 inh 93, Platelet DG rel inactive, SENP1 FRET inh inactive, SENP6 block 67, SENP8 block-2 65, SENP8 conf inactive, SENP6 confirm inactive, SENP7 conf inactive, Casp3 SENP sel inactive and SENP luc ctr inactive.
`Cc1cc(C)c(S(=O)(=O)Nc2cc(SCC(=O)O)c(O)c3ccccc23)cc1C` gave Platelet DG rel inactive.
For O=C(Nc1ccc(N2CCCCC2)cc1)c1cncc(Br)c1 the results were SENP8 block-1 inactive, SENP7 inh 52, Platelet DG rel inactive, SENP1 FRET inh inactive, SENP6 block inactive, SENP8 block-2 inactive, SENP8 conf inactive, SENP6 confirm inactive, SENP7 conf 62, Casp3 SENP sel 68 and SENP luc ctr inactive.
`Cc1[nH]n(C(N)=S)c(=O)c1N=Nc1ccccc1C(F)(F)F` gave SENP8 block-1 inactive, SENP7 inh inactive, Platelet DG rel inactive, SENP1 FRET inh inactive, SENP6 block 54.0, SENP8 block-2 inactive, SENP8 conf 55.5, SENP6 confirm 53.4, SENP7 conf 77.4 and SENP luc ctr 50.2.
Screening Cc1nc(NC(=O)c2ccc(Br)o2)sc1C returned SENP8 block-1 inactive, SENP7 inh 80.9, Platelet DG rel inactive, SENP1 FRET inh inactive, SENP6 block 85.8, SENP8 block-2 63.3, SENP8 conf 73.4, SENP6 confirm 78.1, SENP7 conf 94.7, Casp3 SENP sel 89.3 and SENP luc ctr inactive.
Screening Cc1ccc(C(=O)NCCNc2ncc(C(F)(F)F)cc2Cl)cc1[N+](=O)[O-] returned SENP8 block-1 inactive, SENP7 inh inactive, Platelet DG rel inactive, SENP1 FRET inh inactive, SENP6 block inactive and SENP8 block-2 inactive.
`O=C(CCN1C(=O)C2C3C=CC(C3)C2C1=O)NCCN1CCCc2ccccc21` (stereo not given) gave SENP8 block-1 inactive, SENP7 inh inactive, Platelet DG rel inactive, SENP1 FRET inh inactive, SENP6 block inactive and SENP8 block-2 inactive.
Cc1c(N2C(=O)/C(=C/c3ccccc3)SC2=S)c(=O)n(-c2ccccc2)n1C was read as SENP8 block-1 inactive, SENP7 inh inactive, Platelet DG rel inactive, SENP1 FRET inh inactive, SENP6 block inactive and SENP8 block-2 inactive.
For O=[N+]([O-])c1ccccc1N/N=C/c1cccc(O)c1O the results were SENP8 block-1 55, SENP7 inh 98, Platelet DG rel inactive, SENP1 FRET inh inactive, SENP6 block 92, SENP8 block-2 88, SENP8 conf inactive, SENP6 confirm inactive, SENP7 conf inactive, Casp3 SENP sel inactive and SENP luc ctr inactive.
`Cc1ccc(Cl)cc1NC1=C/C(=N\S(=O)(=O)c2cccs2)c2ccccc2C1=O` gave SENP8 block-1 85, SENP7 inh 76, Platelet DG rel inactive, SENP1 FRET inh inactive, SENP6 block 75, SENP8 block-2 78, SENP8 conf 82, SENP6 confirm 96, SENP7 conf 77, Casp3 SENP sel 85 and SENP luc ctr inactive.
CC(C)(C)C(=O)CSc1ncnc2c1cnn2-c1ccccc1 was read as SENP8 block-1 inactive, SENP7 inh inactive, Platelet DG rel inactive, SENP1 FRET inh inactive, SENP6 block inactive and SENP8 block-2 inactive.
`Cc1ccc(C(=O)c2coc3ccc(O)cc23)cc1` gave SENP8 block-1 inactive, SENP7 inh 92, Platelet DG rel inactive, SENP1 FRET inh inactive, SENP6 block 86, SENP8 block-2 88, SENP8 conf inactive, SENP6 confirm 94, SENP7 conf 100, Casp3 SENP sel 84 and SENP luc ctr 84.
Screening O=C(OCC(=O)c1cccs1)c1ccccc1 returned SENP8 block-1 inactive, SENP7 inh 85.9, Platelet DG rel inactive, SENP1 FRET inh inactive, SENP6 block inactive, SENP8 block-2 71.8, SENP8 conf 85.1, SENP6 confirm 85.7, SENP7 conf 97.1, Casp3 SENP sel 91.2 and SENP luc ctr 86.0.
Screening CN(C)c1ccnc(-n2cccc2/C=N/OCc2ccc(F)cc2Cl)c1C#N returned SENP8 block-1 inactive, SENP7 inh inactive, Platelet DG rel inactive, SENP1 FRET inh inactive, SENP6 block inactive and SENP8 block-2 inactive.
Cc1ccc(N2CC3=C(C2=O)C(c2ccccc2)NC(=O)N3C)cc1 (stereo not given) was read as SENP8 block-1 inactive, SENP7 inh inactive, Platelet DG rel inactive, SENP1 FRET inh inactive, SENP6 block inactive and SENP8 block-2 inactive.
`c1ccc(-c2cc3ccccc3[nH]2)cc1` gave SENP8 block-1 inactive, SENP7 inh inactive, Platelet DG rel inactive, SENP1 FRET inh inactive, SENP6 block inactive and SENP8 block-2 inactive.
For COc1ccc(NC(=O)C(C)N2c3cccc4cccc(c34)S2(=O)=O)cc1 (stereo not given) the results were SENP8 block-1 inactive, SENP7 inh inactive, Platelet DG rel inactive, SENP1 FRET inh inactive, SENP6 block inactive and SENP8 block-2 inactive.
